Data published in ChEMBL document CHEMBL1138155, “A lactosylated steroid contributes in vivo therapeutic benefits in experimental models of mouse lymphoma and human glioblastoma” (J Med Chem, 2006).

Assays:
[1] = tested on: U373 MG; test: Antimigratory activity against human U373 glioblastoma cell line at 100nM after 22h; type: functional, U-373MG ATCC
In short: (§1)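 Computer-assisted videomicroscopy tracking of living cultured cells, one image every 4 min over 24 h; migration scored as maximum relative distance from origin (MRDO) per cell, read at 12 or 22 h with compound at 100 nM or without (control). Control normalized to 0%. Triplicate analyses, 121–184 cells per condition; mean ± standard error.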

[2] = tested on: A549; test: Cytotoxicity against human A549 NSCLC cell line; type: functional, cell-based
In short: (§2)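 Colorimetric MTT assay on cultured human cancer cells after 3 days of continuous drug exposure. IC50 is the concentration that reduces overall cell-population growth by 50% relative to untreated cells.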

[3] = tested on: MCF7; test: Cytotoxicity against human MCF7 breast cancer cell line; type: functional, cell-based; in short: as §2
[4] = tested on: A549; test: Antimigratory activity against human A549 NSCLC cell line at 100 nM after 12h; type: functional; conditions: A549, 12 h; in short: as §1
[5] = tested on: A549; test: Antimigratory activity against human A549 NSCLC cell line at 100 nM after 22h; type: functional; conditions: A549, 22 h; in short: as §1
[6] = tested on: Mus musculus; test: Toxicity in mice at 160 mg/kg, ip 28 days post dose; type: organism-based; parameters: dose 160 mg/kg, route intraperitoneal; conditions: in vivo, 672 h
In short: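 Healthy, non-tumor-grafted mice received a single acute ip dose of 160 mg/kg. Body weight and survival were recorded over at least 28 days after dosing to detect toxic effects.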

[7] = tested on: Hs 683; test: Cytotoxicity against human Hs683 cancer cell line; type: functional, cell-based; in short: as §2
[8] = tested on: U373 MG; test: Cytotoxicity against human U373 glioblastoma cell line; type: functional, cell-based, U-373MG ATCC; in short: as §2
[9] = tested on: HCT-15; test: Cytotoxicity against human HCT15 colon cancer cell line; type: functional, cell-based; in short: as §2
[10] = tested on: PC-3; test: Cytotoxicity against human PC3 prostate cancer cell line; type: functional, cell-based; in short: as §2
[11] = tested on: PC-3; test: Antimigratory activity against human PC3 prostate cancer cell line at 100 nM after 12h; type: functional; conditions: PC-3, 12 h; in short: as §1
[12] = tested on: PC-3; test: Antimigratory activity against human PC3 prostate cancer cell line at 100 nM after 22h; type: functional; conditions: PC-3, 22 h; in short: as §1
[13] = tested on: U373 MG; test: Antimigratory activity against human U373 glioblastoma cell line at 100 nM after 12h; type: functional, U-373MG ATCC; in short: as §1

COc1ccc(OC)c([C@@H]2C[C@H]3[C@@H]4CC=C5C[C@@H](O[C@@H]6O[C@H](CO)[C@@H](O)[C@H](O)[C@@H]6O)CC[C@]5(C)[C@H]4CC[C@]3(C)[C@H]2C(C)=O)c1
inhibition at 0.1 µM [1]: -4% | IC50 [2]: > 10 µM | IC50 [3]: > 10 µM | inhibition at 0.1 µM [4]: 20% | inhibition at 0.1 µM [5]: 1% | Activity [6]: Non-toxic | IC50 [7]: > 10 µM | IC50 [8]: > 10 µM | IC50 [9]: > 10 µM | IC50 [10]: > 10 µM | inhibition at 0.1 µM [11]: 2% | inhibition at 0.1 µM [12]: -1% | inhibition at 0.1 µM [13]: 2%

COc1ccc(OC)c([C@@H]2C[C@H]3[C@@H]4CC=C5C[C@@H](O[C@@H]6O[C@H](CO)[C@@H](O)[C@H](O)[C@H]6O)CC[C@]5(C)[C@H]4CC[C@]3(C)[C@H]2C(C)=O)c1
inhibition at 0.1 µM [1]: -8% | IC50 [2]: > 10 µM | IC50 [3]: > 10 µM | inhibition at 0.1 µM [4]: 2% | inhibition at 0.1 µM [5]: 9% | Activity [6]: Non-toxic | IC50 [7]: > 10 µM | IC50 [8]: > 10 µM | IC50 [9]: > 10 µM | IC50 [10]: > 10 µM | inhibition at 0.1 µM [11]: 2% | inhibition at 0.1 µM [12]: 6% | inhibition at 0.1 µM [13]: -6%
